# Calb biofilm kill = mixture kills Candida albicans biofilm cells | AID 1242 | C. albicans biofilm persisters + clotrimazole, fluorescence viability; primary screen in compound mixtures of four per well | inhibition, % at 7.6 µM | 120,000 tested, 0.02% active;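 active = inhibition above 30.3% in the primary screen of four-compound pools, then above 30% when the compound was retested; inconclusive = passed the primary limit but could not be retested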;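 note: compounds exposed to preformed 24 h biofilms for 48 h; 0% = untreated biofilm control and 100% = clotrimazole plus chlorhexidine kill blank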
#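 Probe or stimulus – Clotrimazole 50 µg/mL co-treatment · System – C. albicans biofilms · Schedule – 24 h biofilm formation, then 48 h compound exposure, 37 °C · Evaluation – percent inhibition of biofilm viability · Technique – 2-h Alamar Blue fluorescence, 535/590 nm excitation/emission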
# ROMK mod = human ROMK K+ channel modulation, primary screen; P48048; Tet-inducible ROMK, thallium flux fluorescence; actives lie on both sides; B-score at 10 µM; 130,000 tested, 2% active; AID 1918;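 active = signal ratio slope over the read window, or its plate-corrected B-score, at least 3 SD from the plate mean, either direction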;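 note: B-score of the F/F0 ratio slope over 7 to 12 s after thallium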
# Target sequence (P48048 whole entry, looked up): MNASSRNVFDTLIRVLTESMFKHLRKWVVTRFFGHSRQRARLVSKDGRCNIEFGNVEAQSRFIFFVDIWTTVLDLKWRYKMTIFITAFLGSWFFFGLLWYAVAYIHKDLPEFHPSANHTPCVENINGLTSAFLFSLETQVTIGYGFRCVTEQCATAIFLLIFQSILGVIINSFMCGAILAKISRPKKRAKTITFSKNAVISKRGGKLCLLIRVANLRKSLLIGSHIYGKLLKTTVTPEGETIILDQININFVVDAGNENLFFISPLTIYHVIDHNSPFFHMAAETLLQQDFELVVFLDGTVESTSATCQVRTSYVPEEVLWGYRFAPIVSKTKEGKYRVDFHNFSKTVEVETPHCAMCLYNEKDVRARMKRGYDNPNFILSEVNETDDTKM
# ROMK retest = human ROMK channel modulation, retest confirmation; shares compounds with ROMK mod; ROMK thallium flux, fluorescence ratio; stronger effect = lower value; normalized thallium flux (F/F0 slope) at 10 µM; 3,000 tested, 54% active; AID 1917;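 active = Flux at 10 µM at least 3 SD below or above vehicle control mean in one or both replicates; inconclusive = no clear call, values can overlap the other calls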
# * marks the source's active call; other numbers are inactive results; ? = inconclusive; / = not tested or not shown. This excerpt belongs to a sample that is enriched for hits.
SMILES,Calb biofilm kill,ROMK mod,ROMK retest
Cc1ccc2cc(CN(CC3CCCO3)C(=S)NCc3ccco3)c(=O)[nH]c2c1C (configuration not stated),12.6,/,0.0713
Cc1ccc(-c2ccc(=O)[nH]n2)cc1,/,-0.481,/
CN1CCN(C(=S)C(=O)Nc2ccc(Br)cc2)CC1,12.2,-0.698,/
CC(=O)Nc1ccc(NC(=O)C(C)Sc2nnc(-c3cccs3)o2)cc1 (configuration not stated),19.2,/,/
C=CCOc1ccc(Br)cc1CNC(C)(C)C,7.2,0.497,0.072
CN(C)c1cc(NC(=O)CN2CCCC2)c2ccccc2n1,-3.9,/,/
C/C(=N\Nc1ccc(C(=O)O)cc1)c1ccc(S(=O)(=O)NCc2ccco2)cc1,19.1,/,/
Cc1cc(/C=C2/C(=O)NN(c3ccccc3)C2=O)c(C)n1-c1cccc(O)c1,10.1,/,/
C=CCN1C(=O)C(CC(=O)Nc2ccc(OCCC)cc2)N(CCCN2CCN(Cc3ccccc3)CC2)C1=S (configuration not stated),15.5,-0.79,/
O=C(/C=C/c1cccs1)NC(=S)Nc1ccccc1,10.5,1.14,/
Cc1nc2c(-c3ccccc3)c(C)nn2c(SCC(N)=O)c1Cc1ccccc1,13.0,/,/
O=C(NCc1ccco1)c1cccn2c(=O)c3cc4ccccc4cc3nc12,/,-0.774,/
Cc1ccc(NC(=O)c2ccc3c(c2)[nH]c(=O)n3C(C)C)cc1,18.5,2.87*,0.0851
N#C/C(=C(/O)C(Cl)(Cl)Cl)c1nc2ccccc2[nH]1,24.4,-4.95*,0.045*
N=c1oc2ccccc2cc1-c1nc(-c2ccccc2)cs1,16.6,0.49,/
Cc1sc(NC(=O)CCCC(=O)O)c(C#N)c1C,/,/,0.0771
Oc1ccccc1CNc1ccc(OC(F)(F)F)cc1,10.1,0.184,/
CN1CCC(N(C)C(=O)/C(C#N)=C/c2ccc(OC(F)F)cc2)CC1,6.8,/,0.0457*
Cc1ccc(NC(=O)COC(=O)/C=C/c2c(C)nn(-c3ccc(F)cc3)c2Cl)cc1F,10.2,0.157,/
CN(C)S(=O)(=O)c1ccc(C(=O)Nc2nnc(-c3ccco3)o2)cc1,20.5,/,/
Cc1ccc(-c2csc(N3C(=N)SCC3=O)n2)cc1,20.4,/,/
CC1=CC(C)(C)N(C(=O)CN2C(=O)CCC2=O)c2ccc(C)cc21,2.5,-0.0893,/
CCSc1nnc(NC(=O)Cc2cc(OC)c(OC)c(OC)c2)s1,13.4,-0.267,/
Cc1nnc(Sc2cc(NCCO)c([N+](=O)[O-])c3nonc23)s1,9.2,-7.2*,0.0569*
CC(=NCc1ccco1)c1c(O)n(C2CCCCC2)c(=O)[nH]c1=O,/,-2.82*,0.0585*
SMILES,Calb biofilm kill,ROMK mod,ROMK retest
CCC1CCCCN1C(=O)CSc1nc2ccsc2c(=O)n1Cc1ccccc1 (configuration not stated),/,-3.09*,0.0595*
COC(=O)N/N=C/c1cc(C)n(-c2ccc(Br)cc2)c1C,4.4,/,0.0879
CCC(=O)Nc1cccc(NC(=S)NC(=O)c2ccccc2C)c1,12.7,-0.383,/
Oc1cccc(Oc2ncc(C(F)(F)F)cc2Cl)c1,18.1,-0.0594,/
CCSc1nnnn1-c1ccccc1,/,0.0355,/
CC(C)CNC(=O)c1c(N)n(/N=C/c2cccnc2)c2nc3ccccc3nc12,/,0.236,/
OCCNCc1ccc(OCc2ccc(Cl)cc2Cl)cc1,21.3,-1,/
CCOC(=O)/C(C#N)=C/c1ccc(OC)c(OC)c1,/,0.128,/
CC(=O)Nc1ccc(NC(=O)C(C)OC(=O)c2ccccc2NS(=O)(=O)c2cccs2)cc1 (configuration not stated),22.1,/,/
COCCNC(=S)N1CCc2cc(OC)c(OC)cc2C1COc1ccc(C(C)C)cc1 (configuration not stated),16.9,/,/
CC(C)(C)c1nc(Sc2ccc([N+](=O)[O-])cn2)n[nH]1,13.1,/,/
COc1ccc(/C=C(\C#N)C(=O)OCC(=O)NC2CC2)cc1,18.5,0.0525,/
Cc1[nH][nH]c(=O)c1C(c1c(C)[nH][nH]c1=O)c1cn(Cc2ccc(Cl)c(Cl)c2)c2ccccc12,8.0,/,0.0559*
O=C(C[n+]1cccc(CNC(=O)c2ccc(OC(F)F)cc2)c1)Nc1cccc(C(F)(F)F)c1,12.1,-3.06*,0.0529*
CCN(CC)S(=O)(=O)c1ccc2c(c1)nc(CCC(=O)OCC(=O)Nc1cc(Cl)cc(Cl)c1)n2C,16.9,1.14,/
O=C(O)c1ccc(Cl)c(NC(=S)NC(=O)c2ccccc2[N+](=O)[O-])c1,13.5,-0.0276,/
CCOC(=O)Cn1nc(C(F)F)c(Br)c1C,13.6,0.238,/
CC(CC(=O)Nc1ccccc1C(F)(F)F)c1ccccc1 (configuration not stated),-7.7,0.556,/
CCOc1ccc(CN2CCN(CC(O)Cn3c4ccccc4c4ccccc43)CC2)cc1 (configuration not stated),18.6,-1.55,/
CCOC(=O)c1nn(-c2ccc(C)cc2)c(=O)c2c(N)scc12,15.9,/,0.0805
Cc1nnc(NC(=O)c2ccccc2Oc2ccccc2)s1,13.4,-0.28,/
COc1ccc2c(c1)nc(N)n2Cc1ccccc1,/,-3.04*,0.0528*
c1ccc(CN2C3=NCCN3c3ccccc32)cc1,8.6,-0.209,/
Cc1ccc(-n2c(C)cc(/C=N/NC(=O)CC3(C)OCCO3)c2C)c(C)c1,9.5,1.56,/
CCCC1=Nc2cc(C(=O)NCCCOC(C)C)ccc2Sc2ccccc21,/,1.86,/
SMILES,Calb biofilm kill,ROMK mod,ROMK retest
Fc1ccc(-c2nn(-c3ccccc3)cc2CNCc2ccccc2)cc1,14.4,-2.57*,0.0467*
COc1ccc2no[n+]([O-])c2c1,-3.0,0.461,/
CC1=CC(C)(C)N(C(=O)CNC2CCCC2)c2cc(C)ccc21,10.0,-4.02*,0.0496*
Cc1cc2ccccc2n1CCNC(=O)c1cccs1,/,/,0.0685*
O=C(NC1=NCCS1)c1cccc2ccccc12,12.7,-0.452,/
CCc1ccc(C(=O)/C=C2\Sc3ccccc3NC2=O)cc1,9.5,-0.0666,/
CC(OC(=O)CCc1nc2ccccc2c(=O)[nH]1)C(=O)NCc1ccc2c(c1)OCO2 (configuration not stated),/,-0.508,/
CN(C)C(=O)COc1ncnc2scc(-c3ccc(F)cc3)c12,-1.6,-0.317,/
CCN1CCN(c2oc(-c3ccco3)nc2C#N)CC1,12.1,0.577,/
N#C/C(=C\c1ccc(OCC(N)=O)cc1)S(=O)(=O)c1ccccc1,6.1,0.525,/
CCc1oc2ccccc2c1C(=O)c1cc(Br)c(O)c(Br)c1,21.5,4.62*,0.155*
CCOc1cccc(N(C(=O)Cc2cccs2)C(C(=O)NC2CCCCC2)c2cccn2C)c1 (configuration not stated),7.3,-4.41*,0.062*
C=CCSc1nnc2c(n1)OC(c1ccccn1)N(C(C)=O)c1ccccc1-2 (configuration not stated),/,-0.25,/
CC(C)(C)c1cc(CCC(=O)NN)cc(C(C)(C)C)c1O,10.3,-0.072,/
CCN(CC)C(=O)c1cc([N+](=O)[O-])cc2c1-c1ccc([N+](=O)[O-])cc1C2=C(C#N)C#N,11.4,/,/
O=C(Nc1ccc(S(=O)(=O)N2CCCCC2)cc1)c1ccc(CN2CCOCC2)cc1,5.7,/,0.0594*
CC(=O)NS(=O)(=O)c1ccc(NC(=O)CSc2ccccc2)cc1,15.8,/,0.0785
